EC50, MCC and CC50 data for nine compounds are collected here from ChEMBL document CHEMBL1138797, “6-azapyrimidine-2'-deoxy-4'-thionucleosides: antiviral agents against TK+ and TK- HSV and VZV strains” (J Med Chem, 2004).

The structures appear in SMILES notation. ≈ marks a conversion by molar mass, not a printed value. A value given as a limit tells only on which side of the number the result lay.

Series [1] deals with HEL. The series is described as follows: Effective concentration required to reduce CMV AD169 strain virus plaque formation by 50% in HEL cell culture. Format: functional, cell-based, Cytomegalovirus. As to conditions: Homo sapiens. In short, it runs like this: (§1)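 Plaque-reduction assay in confluent HEL cell cultures. After 1 h adsorption of a 20 PFU virus input, residual virus was removed and cells were incubated with graded compound concentrations. Plaques were scored once cytopathicity was complete in untreated infected controls. […] The TK-deficient VZV line refers to strain YS/R.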

Series [2] deals with E6SM. Kind of series: Effective concentration required to reduce HSV-1 strain KOS virus plaque formation by 50% in E6SM Cell Culture. Format: functional, cell-based. As to conditions: Homo sapiens. In short, it runs like this: (§2)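 Confluent E6SM cell cultures in microtiter trays were infected with 20 PFU for a 1 h adsorption period, then washed free of residual virus and incubated with serial compound dilutions (400, 200, 100, ... μg/mL). Plaque formation was read when cytopathicity was complete in virus controls. […] The TK-deficient HSV-1 line refers to HSV-1/TK⁻ ACVʳ.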

In series [3] the test system is HEL. Kind of series: Effective concentration required to reduce […] (thymidine kinase deficient) VZV strain 07/1 virus plaque formation by 50% in HEL cell culture. As to conditions: Homo sapiens. It is filed as functional, cell-based, Human alphaherpesvirus 3.
The subject of series [4] is HEL. Kind of series: Effective concentration required to reduce TK+ (thymidine kinase presence) VZV strain YS virus plaque formation by 50% in HEL cell culture. Format: functional, cell-based, Human alphaherpesvirus 3. As to conditions: Homo sapiens.
A short description of series [5]: Minimum cytotoxic concentration that causes microscopically detectable alteration of cell morphology in HEL cell culture. Format: cell-based. As to conditions: human, HEL cells.
Series [6] is described as follows: Cytotoxic concentration required to reduce HEL cell growth by 50%. It is filed as cell-based. As to conditions: human, HEL cells.
Series [7] deals with E6SM. Kind of series: Effective concentration required to reduce HSV-1 strain KOS ACV virus plaque formation by 50% in E6SM Cell Culture. It is filed as functional, cell-based. As to conditions: Homo sapiens. In short, it runs like this:
as §2

Series [8] deals with HEL. Kind of series: Effective concentration required to reduce […] (thymidine kinase deficient) VZV strain YS/R virus plaque formation by 50% in HEL cell culture. It is filed as functional, cell-based, Human alphaherpesvirus 3. As to conditions: Homo sapiens.
Series [9] concerns HEL. Kind of series: Effective concentration required to reduce CMV davis strain virus plaque formation by 50% in HEL cell culture. Format: functional, cell-based, Cytomegalovirus. As to conditions: Homo sapiens. In short, it runs like this:
as §1

For series [10], the system named is E6SM. Kind of series: Effective concentration required to reduce HSV-2 strain G virus plaque formation by 50% in E6SM Cell Culture. It is filed as functional, cell-based. As to conditions: Homo sapiens. Put shortly: as §2
For series [11], the system named is E6SM. Kind of series: Minimum cytotoxic concentration that caused a microscopically detectable alteration of cell morphology in E6SM Cell Culture. Format: functional. As to conditions: Homo sapiens.
The test system of series [12] is HEL. Kind of series: Effective concentration required to reduce TK+ (thymidine kinase presence) VZV strain OKA virus plaque formation by 50% in HEL cell culture. As to conditions: Homo sapiens. Format: functional, cell-based, Human alphaherpesvirus 3.
In series [13] the test system is E6SM. Kind of series: Effective concentration required to reduce vaccinia virus plaque formation by 50% in E6SM Cell Culture. Format: functional, cell-based. As to conditions: Homo sapiens. Put shortly:
as §2

Series [14] deals with HEL. Kind of series: Effective concentration required to reduce […] (thymidine kinase deficient) VZV strain YS/R virus plaque formation by 50% in HEL cell culture; No complete inhibition. It is filed as functional, cell-based, Human alphaherpesvirus 3. As to conditions: Homo sapiens. Put shortly:
as §1

For `CC(=O)OC[C@H]1S[C@@H](n2nc(C)c(=S)[nH]c2=O)C[C@@H]1OC(C)=O`, the EC50 in the series with HEL [1] is over 40 µM; in the series on E6SM [2], over 8 µg/mL; with HEL [3], over 40 µM; with HEL [4] it was over 40 µM; with E6SM [7] it was over 8 µg/mL; in the series with HEL [8] it was over 40 µM. Moreover, the EC50 with HEL [9] was over 40 µM; with E6SM [10], over 8 µg/mL; in the series on HEL [12] it was over 40 µM; in the series with E6SM [13], over 8 µg/mL. The MCC in [5] is over 40 µM; in the series with E6SM [11], at least 40 µg/mL. For the same compound, in [6], the CC50 was over 40 µM.
For `Cc1nn([C@H]2C[C@H](O)[C@@H](CO)S2)c(=O)nc1N`, the EC50 with HEL [1] was over 40 µM; in the series on E6SM [2], 24 µg/mL (≈ 92.9 µM); in the series with HEL [3], over 40 µM; in the series with HEL [4], over 40 µM; in the series on E6SM [7], 120 µg/mL (≈ 465 µM); in the series on HEL [8], over 40 µM. The EC50 in the series with HEL [9] was over 40 µM; with E6SM [10], 24 µg/mL (≈ 92.9 µM); with HEL [12] it was over 40 µM; in the series with E6SM [13] it was 24 µg/mL (≈ 92.9 µM). Also, the figures for the MCC (in series [5]; with E6SM [11]) were over 40 µM and over 200 µg/mL, respectively. Also, the CC50 in series [6] is over 40 µM.
Take `Cc1nn([C@H]2C[C@H](O)[C@@H](CO)S2)c(=O)[nH]c1=S`: the EC50 in the series on HEL [1] is over 40 µM; in the series with E6SM [2] it was 120 µg/mL (≈ 436 µM); in the series on HEL [3], over 40 µM; in the series on HEL [4], over 40 µM; in the series on E6SM [7] it was 120 µg/mL (≈ 436 µM); in the series with HEL [8], over 40 µM. The EC50 is over 40 µM with HEL [9], 120 µg/mL (≈ 436 µM) in the series with E6SM [10], over 40 µM in the series on HEL [12] and 120 µg/mL (≈ 436 µM) in the series with E6SM [13]. Also, the figures for the MCC (in series [5]; in the series on E6SM [11]) were over 40 µM and over 200 µg/mL, respectively. For the same compound, in [6], the CC50 was over 40 µM.
Take `Cc1nn([C@H]2C[C@H](O)[C@@H](CO)S2)c(=O)nc1O`: the EC50 is over 200 µM with HEL [1]; 1.3 µg/mL (≈ 5.01 µM) in the series on E6SM [2]; 14 µM with HEL [3]; 4.1 µM in the series with HEL [4]; at least 5 µM in the series on HEL [14]; 18 µg/mL (≈ 69.4 µM) in the series on E6SM [7]. In addition, the EC50 in the series on HEL [9] was over 200 µM; in the series with E6SM [10], 3.2 µg/mL (≈ 12.3 µM); in the series on HEL [12] it was 2.5 µM; in the series on E6SM [13], 2.2 µg/mL (≈ 8.48 µM). Moreover, the figures for the MCC (in [5]; in the series on E6SM [11]) were over 200 µM and over 200 µg/mL, respectively. Also, in series [6], the CC50 worked out at 166 µM.
For the compound `O=c1[nH]c(=O)n([C@H]2C[C@H](O)[C@@H](CO)O2)cc1/C=C/Br` [BRIVUDINE], the EC50 with HEL [1] is over 150 µM; in the series on E6SM [2], 0.01 µg/mL (≈ 0.03 µM); with HEL [3], 29 µM; with HEL [4], 0.003 µM; in the series with E6SM [7], 16 µg/mL (≈ 48 µM); with HEL [8], 56 µM. The EC50 in the series on HEL [9] was over 400 µM; in the series with E6SM [10], 80 µg/mL (≈ 240 µM); in the series on HEL [12], 0.003 µM; with E6SM [13], over 400 µg/mL. The compound also displayed an MCC in the series with E6SM [11] of over 400 µg/mL.
For `CCc1nn([C@H]2C[C@H](O)[C@@H](CO)S2)c(=O)nc1O`, the EC50 is over 40 µM in the series on HEL [1]; 120 µg/mL (≈ 439 µM) in the series on E6SM [2]; over 40 µM in the series on HEL [3]; over 40 µM with HEL [4]; over 200 µg/mL in the series with E6SM [7]; over 40 µM with HEL [8]. Moreover, the EC50 in the series on HEL [9] is over 40 µM; in the series with E6SM [10], over 200 µg/mL; in the series on HEL [12] it was over 40 µM; with E6SM [13], over 200 µg/mL. Further, the MCC is over 40 µM in [5] and over 200 µg/mL in the series on E6SM [11].
`Nc1nc2c(ncn2COC(CO)CO)c(=O)[nH]1` [GANCICLOVIR]: the 50% effective concentration (EC50) in the series on HEL [1] was 0.5 µM; in the series with E6SM [2], 0.004 µg/mL (≈ 0.0157 µM); in the series with E6SM [7] it was 2.4 µg/mL (≈ 9.4 µM); with HEL [9] it was 1.5 µM; in the series on E6SM [10], 0.003 µg/mL (≈ 0.0118 µM); with E6SM [13], over 100 µg/mL. Also, the MCC in series [5] was over 150 µM; in the series with E6SM [11], over 100 µg/mL. In series [6], this compound yielded a CC50 of over 150 µM.
In the case of `CCCc1nn([C@H]2C[C@H](O)[C@@H](CO)S2)c(=O)[nH]c1=O`, the EC50 in the series with HEL [1] was over 40 µM; with E6SM [2], over 200 µg/mL; in the series with HEL [3] it was over 40 µM; in the series with HEL [4], over 40 µM; in the series on E6SM [7], 120 µg/mL (≈ 418 µM); in the series on HEL [8], over 40 µM. Further, the EC50 is over 40 µM with HEL [9], over 200 µg/mL in the series with E6SM [10], over 40 µM in the series on HEL [12] and over 200 µg/mL in the series on E6SM [13]. Moreover, the figures for the MCC (in [5]; with E6SM [11]) were over 40 µM and over 200 µg/mL, respectively. In series [6], this compound came in with a CC50 of over 40 µM.
With `Nc1nc2c(ncn2COCCO)c(=O)[nH]1` [ACYCLOVIR], the EC50 is over 200 µM in the series on HEL [1]; 0.07 µg/mL (≈ 0.311 µM) with E6SM [2]; 48 µg/mL (≈ 213 µM) in the series on E6SM [7]; over 400 µM in the series with HEL [9]; 0.07 µg/mL (≈ 0.311 µM) with E6SM [10]; 0.38 µg/mL (≈ 1.69 µM) in the series on E6SM [13]. In the series with E6SM [11], this compound yielded an MCC of over 400 µg/mL.
